Results gathered from unrelated publications.
Each line is one published result; the experiments were not run side by side.
Target: Aurora kinase B (AURKB, Homo sapiens, UniProt Q96GD4)

SMILES	test	conditions	quantity	value
Cc1ccc(C(=O)NCc2ccsc2)cc1C#Cc1cn(C(C)C)c2ncnc(N)c12	enzyme activity, inhibitor	1 µM	activity vs control	40%
CC(=O)c1c(NS(C)(=O)=O)c2cc(-c3ccc(Cl)cc3)c(-c3ccc(Cl)cc3Cl)nc2n(C)c1=O	cell-free assay, competition with immobilised ligand	1 µM	remaining binding	100%
Brc1cnc(Nc2cccc(CN3CCOCC3)c2)nc1NCCc1c[nH]cn1	enzyme activity, inhibitor, radiometric	1 µM	remaining activity	1%
C=CC(=O)Nc1cc(Nc2nccc(Nc3cc(Cl)c(F)cc3C(C)(C)O)n2)c(OC)cc1N1CC[C@@H](N(C)C)C1	enzyme activity, inhibitor	1 µM	inhibition	10%
CS(=O)(=O)Nc1cccc(-c2csc(NC(=O)CSc3nc4nccnc4c(=O)n3CCc3ccccc3)n2)c1	enzyme activity, inhibitor	10 µM	inhibition	-11%
CN(C)CC#Cc1ccc(OCCCc2sc(N3CCc4cccc(C(=O)Nc5nc6ccccc6s5)c4C3)nc2C(=O)O)c(F)c1	cell-free assay, competition with immobilised ligand	1 µM	remaining binding	79%
C#Cc1cccc(Nc2ncnc3cc(OCCOC)c(OCCOC)cc23)c1	enzyme activity, inhibitor	0.5 µM	activity vs control	74.7%
Cc1nc(N2CC[C@@H](O)C2)ncc1-c1cc(C(F)(F)F)cc2[nH]ncc12	cell-free assay, competition with immobilised ligand	1 µM	remaining binding	100%
COc1cc2nccc(Oc3ccc(NC(=O)c4c5n(n(-c6ccc(F)cc6)c4=O)CCCC5)cc3)c2cc1OC	enzyme activity, inhibitor	0.1 µM	inhibition	60%
O=C(NCCCNc1nc(Nc2cccc(NC(=O)N3CCCC3)c2)ncc1C1CC1)C1CCC1	enzyme activity, inhibitor, radiometric	1 µM	remaining activity	11%
COc1cc2c(Nc3ccc(Br)cc3F)ncnc2cc1OCC1CCN(C)CC1	cell-free assay	0.5 µM	remaining signal	95.5%
Cc1c[nH]c2nccc(Oc3c(F)cc(Nc4cc(Cl)nc(N)n4)cc3F)c12	cell-free assay, competition with immobilised ligand	0.1 µM	remaining binding	82%
Cc1cc(Nc2cc3ncccc3c(N[C@@H]3C[C@H]4CC[C@@H](C3)N4CCC#N)n2)n[nH]1	enzyme activity, inhibitor	1 µM	inhibition	80%
CNc1cccc2cc(C(=O)Nc3ccc(C(=O)O)cc3)c(=O)[nH]c12	enzyme activity, inhibitor	10 µM	inhibition	-8.1%
CN(C)C1CCN(CC#Cc2nn(C3CCCC3)c3nc(NCc4ccccc4)ncc23)C1 (centres unmarked)	enzyme activity, inhibitor, FRET	1 µM	inhibition	21%
Cc1nn(CC(F)(F)F)cc1Nc1ncc(C2CC2)c(NCCCNC(=O)C2CCC2)n1	enzyme activity, inhibitor, radiometric	1 µM	remaining activity	102%
CO[C@@H](C)c1c(Nc2ccc([C@@H](N(C)C(=O)C3CCS(=O)(=O)CC3)C(F)(F)F)cc2)cnc2cc(Cl)nn12	cell-free assay, competition with immobilised ligand	1 µM	remaining binding	74%
O=C(Nc1cccc(Nc2ncc(Br)c(NCCc3cnc[nH]3)n2)c1)N1CCCC1	enzyme activity, inhibitor, radiometric	1 µM	remaining activity	2%
N#CCCc1ccc2c(c1)-c1[nH]c3ccc([N+](=O)[O-])cc3c1CC(=O)N2	cell-free assay	0.5 µM	remaining signal	80%
CC(=O)C1=C(C)N(c2cccc(C(F)(F)F)c2)C(=O)N[C@@H]1c1ccc(C#N)nc1	cell-free assay, competition with immobilised ligand	1 µM	remaining binding	100%
